Laboratory results from ChEMBL document CHEMBL1142981, “Identification and synthesis of a novel selective partial PPARdelta agonist with full efficacy on lipid metabolism in vitro and in vivo” (J Med Chem, 2007).

Legend:
L6 [1] = assay: Effect on fatty acid oxidation in rat L6 cells; type: functional, cell-based
Procedure, shortened: (§1)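 Rat L6 myoblasts differentiated 5 days in 2% serum, then treated 42 h with compound (refreshed at 24 h), followed by 6 h with 0.4 mM palmitate containing [9,10-3H]-palmitic acid on 2% fatty-acid-free BSA. Stopped with 10% TCA; released 3H-H2O collected by overnight equilibration at 50 °C and counted.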

[2] = biological target: T1, Peroxisome proliferator-activated receptor delta (Homo sapiens, UniProt Q03181)
T1 sequence (Q03181 whole entry): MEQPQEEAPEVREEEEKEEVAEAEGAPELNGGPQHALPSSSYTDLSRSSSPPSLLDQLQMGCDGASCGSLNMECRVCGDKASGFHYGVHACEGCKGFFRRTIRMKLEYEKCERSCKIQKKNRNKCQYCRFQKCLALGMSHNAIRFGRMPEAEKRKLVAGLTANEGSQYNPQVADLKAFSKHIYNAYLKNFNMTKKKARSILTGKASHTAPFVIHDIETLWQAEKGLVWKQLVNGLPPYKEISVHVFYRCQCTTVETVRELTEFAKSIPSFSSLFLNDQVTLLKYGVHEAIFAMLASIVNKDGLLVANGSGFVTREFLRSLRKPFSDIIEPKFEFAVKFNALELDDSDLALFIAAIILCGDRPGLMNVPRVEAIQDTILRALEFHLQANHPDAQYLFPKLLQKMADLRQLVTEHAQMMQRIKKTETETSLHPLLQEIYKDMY

[3] = biological target: T2, Peroxisome proliferator-activated receptor alpha (Homo sapiens, UniProt Q07869); assay: Activity at human liver PPAR alpha expressed in HEK293 cells by PPAR-GAL4 transactivation assay; type: cell-based
T2 sequence (Q07869 whole entry): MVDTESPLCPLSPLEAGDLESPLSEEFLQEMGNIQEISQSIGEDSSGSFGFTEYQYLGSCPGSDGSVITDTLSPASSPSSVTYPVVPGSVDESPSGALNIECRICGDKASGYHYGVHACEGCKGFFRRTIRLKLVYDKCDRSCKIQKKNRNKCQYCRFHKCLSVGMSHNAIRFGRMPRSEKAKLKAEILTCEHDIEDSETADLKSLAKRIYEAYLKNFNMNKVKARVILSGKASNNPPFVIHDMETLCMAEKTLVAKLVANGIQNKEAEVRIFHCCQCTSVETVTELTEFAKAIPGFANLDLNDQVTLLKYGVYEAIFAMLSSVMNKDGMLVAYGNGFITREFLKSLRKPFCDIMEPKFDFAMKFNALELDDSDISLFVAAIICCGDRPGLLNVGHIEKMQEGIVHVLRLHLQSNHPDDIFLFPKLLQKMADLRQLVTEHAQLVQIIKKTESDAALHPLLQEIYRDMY

[4] = biological target: T3, Peroxisome proliferator-activated receptor alpha (Homo sapiens) (UniProt Q07869); assay: Activity at human liver PPAR alpha expressed in HEK293 cells by GAL4 transactivation assay relative to NNC61-4655; type: cell-based
T3 sequence (whole entry): T2 sequence (Q07869 whole entry)

L6 [5] = assay: Effect on increase in fatty acid oxidation in rat L6 cells relative to GW-501516; type: functional; set-up: concentration or dose not given beside the values; procedure, shortened: as §1
[6] = Plasma Cmax in Sprague-Dawley rat at 0.45 mg/kg, po; type: ADME, organism-based; set-up: dose 0.45 mg/kg, route oral
Procedure, shortened: (§2)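 Male SD rats, single oral dose in 5% ethanol/10% HPCD/phosphate buffer pH 7.5-8.0, n = 8. One animal was killed at each of 5, 15, 30, 60, 90, 120, 240 and 360 min. EDTA plasma was analysed by turbulent-flow LC-MS/MS. Cmax, half-life and oral bioavailability were taken from the plasma curves, with bioavailability using a parallel i.v. arm.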

[7] = Half life in Sprague-Dawley rat at 0.45 mg/kg, po; type: ADME, organism-based; set-up: dose 0.45 mg/kg, route oral; conditions: in vivo; procedure, shortened: as §2
[8] = Volume of distribution in Sprague-Dawley rat at 0.20 mg/kg, iv; type: ADME, organism-based; set-up: dose 0.2 mg/kg, route intravenous; conditions: in vivo, 0.2 mg/kg, read-out: Vss
Procedure, shortened: (§3)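 Male SD rats received a single p.o. or i.v. dose (n = 8 per route) in 5% ethanol, 10% HPCD and phosphate buffer, pH 7.5-8.0. At 5, 15, 30, 60, 90, 120, 240 and 360 min one rat was sacrificed per time point. EDTA plasma was assayed by high turbulence LC-MS/MS. Cmax and bioavailability were taken from oral dosing; volume of distribution is at steady state.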

[9] = Clearance in Sprague-Dawley rat at 0.20 mg/kg, iv; type: ADME, organism-based; set-up: dose 0.2 mg/kg, route intravenous; conditions: in vivo, 0.2 mg/kg
Procedure, shortened: (§4)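 Male SD rats dosed once i.v. or p.o. (n = 8 per route), vehicle 5% ethanol, 10% HPCD, phosphate buffer pH 7.5-8.0. One animal sacrificed at each of 5, 15, 30, 60, 90, 120, 240 and 360 min; EDTA plasma analysed by high turbulence LC-MS/MS. Each data point represents one animal.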

[10] = biological target: T4, Peroxisome proliferator-activated receptor gamma (Homo sapiens, UniProt P37231); type: cell-based, HEK293
T4 sequence (P37231 whole entry): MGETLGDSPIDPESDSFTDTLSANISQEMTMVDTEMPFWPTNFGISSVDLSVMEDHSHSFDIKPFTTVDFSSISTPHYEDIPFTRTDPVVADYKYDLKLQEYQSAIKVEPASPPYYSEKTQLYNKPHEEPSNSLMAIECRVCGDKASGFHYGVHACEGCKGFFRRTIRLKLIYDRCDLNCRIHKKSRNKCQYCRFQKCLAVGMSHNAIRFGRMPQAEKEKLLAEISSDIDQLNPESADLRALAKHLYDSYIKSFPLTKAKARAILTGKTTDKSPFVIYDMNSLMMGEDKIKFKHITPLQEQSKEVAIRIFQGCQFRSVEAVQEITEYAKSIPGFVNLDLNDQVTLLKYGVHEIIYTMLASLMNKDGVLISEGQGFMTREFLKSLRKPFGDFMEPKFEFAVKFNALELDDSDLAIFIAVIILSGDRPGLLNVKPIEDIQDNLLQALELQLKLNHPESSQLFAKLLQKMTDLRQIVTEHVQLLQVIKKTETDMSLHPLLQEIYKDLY

[11] = Clearance in Sprague-Dawley rat at 1.08 mg/kg, iv; type: ADME, organism-based; set-up: dose 1.08 mg/kg, route intravenous; conditions: in vivo; procedure, shortened: as §4
[12] = Plasma Cmax in Sprague-Dawley rat at 2.29 mg/kg, po; type: ADME, organism-based; set-up: dose 2.29 mg/kg, route oral; procedure, shortened: as §3
[13] = Volume of distribution in Sprague-Dawley rat at 1.08 mg/kg, iv; type: ADME, organism-based; set-up: dose 1.08 mg/kg, route intravenous; conditions: in vivo, read-out: Vss; procedure, shortened: as §3
[14] = Half life in Sprague-Dawley rat at 2.29 mg/kg, po; type: ADME, organism-based; set-up: dose 2.29 mg/kg, route oral; conditions: in vivo; procedure, shortened: as §4
[15] = Oral bioavailability in Sprague-Dawley rat at 2.29 mg/kg; type: ADME, organism-based; conditions: in vivo; procedure, shortened: as §3
[16] = biological target: T5, Peroxisome proliferator-activated receptor delta (Mus musculus) (UniProt P35396); assay: Agonist activity at mouse PPAR delta expressed in HEK293 cells by PPAR-GAL4 transactivation assay; type: functional, cell-based
T5 sequence (whole entry): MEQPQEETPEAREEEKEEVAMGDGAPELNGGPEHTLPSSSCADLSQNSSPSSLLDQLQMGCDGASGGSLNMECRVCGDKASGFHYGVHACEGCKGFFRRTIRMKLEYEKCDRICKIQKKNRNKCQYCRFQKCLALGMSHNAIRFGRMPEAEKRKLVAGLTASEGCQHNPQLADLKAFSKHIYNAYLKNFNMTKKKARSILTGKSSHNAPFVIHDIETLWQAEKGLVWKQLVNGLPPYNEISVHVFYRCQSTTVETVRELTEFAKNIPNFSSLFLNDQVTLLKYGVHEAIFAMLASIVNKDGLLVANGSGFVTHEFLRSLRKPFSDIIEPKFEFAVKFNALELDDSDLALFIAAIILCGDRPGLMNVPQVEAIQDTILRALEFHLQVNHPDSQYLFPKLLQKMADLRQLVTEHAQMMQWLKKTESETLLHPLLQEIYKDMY

[17] = Oral bioavailability in Sprague-Dawley rat at 2.13 mg/kg; type: ADME, organism-based; conditions: in vivo; procedure, shortened: as §3
Mus musculus [18] = assay: Decrease in HbA1c level in human ApoB100/CETP transgenic mouse at 6 mg/kg, po after 6 weeks relative to control; type: functional; set-up: scale not given: the % may be the effect or the level left
Mus musculus [19] = assay: Decrease in glucose level in human ApoB100/CETP transgenic mouse at 6 mg/kg, po after 6 weeks relative to control; type: functional; set-up: scale not given: the % may be the effect or the level left
Mus musculus [20] = assay: Decrease in LDL level in human ApoB100/CETP transgenic mouse at 6 mg/kg, po after 6 weeks relative to control; type: functional; set-up: scale not given: the % may be the effect or the level left
[21] = Volume of distribution in Sprague-Dawley rat at 1.09 mg/kg, iv; type: ADME, organism-based; set-up: dose 1.09 mg/kg, route intravenous; conditions: in vivo, read-out: Vss; procedure, shortened: as §3
[22] = Half life in Sprague-Dawley rat at 2.13 mg/kg, po; type: ADME, organism-based; set-up: dose 2.13 mg/kg, route oral; conditions: in vivo; procedure, shortened: as §4
Mus musculus [23] = assay: Increase in HDL level in human ApoB100/CETP transgenic mouse at 6 mg/kg, po after 6 weeks relative to control; type: functional
Mus musculus [24] = assay: Decrease in insulin level in human ApoB100/CETP transgenic mouse at 6 mg/kg, po after 6 weeks by ELISA relative to control; type: functional; set-up: scale not given: the % may be the effect or the level left
L6 [25] = assay: Effect on increase in fatty acid oxidation in rat L6 cells relative to basal; type: functional; procedure, shortened: as §1
[26] = Clearance in Sprague-Dawley rat at 1.09 mg/kg, iv; type: ADME, organism-based; set-up: dose 1.09 mg/kg, route intravenous; conditions: in vivo; procedure, shortened: as §4
Mus musculus [27] = assay: Decrease in total cholesterol level in human ApoB100/CETP transgenic mouse at 6 mg/kg, po after 6 weeks relative to control; type: functional; set-up: scale not given: the % may be the effect or the level left
Mus musculus [28] = assay: Decrease in triglycerides level in human ApoB100/CETP transgenic mouse at 6 mg/kg, po after 6 weeks relative to control; type: functional; set-up: scale not given: the % may be the effect or the level left
Mus musculus [29] = assay: Decrease in total ketone bodies level in human ApoB100/CETP transgenic mouse at 6 mg/kg, po after 6 weeks relative to control; type: functional; set-up: scale not given: the % may be the effect or the level left
[30] = Plasma Cmax in Sprague-Dawley rat at 2.13 mg/kg, po; type: ADME, organism-based; set-up: dose 2.13 mg/kg, route oral; procedure, shortened: as §3

| Structure (SMILES) | EC50 (L6 [1]) [nM] | EC50 [2] [nM] | EC50 [3] [nM] | Efficacy [4] [%] | Activity (L6 [5]) [%] | Cmax [6] [ng/mL] | half-life [7] [h] | EC50 [10] [nM] | further results |
| --- | --- | --- | --- | --- | --- | --- | --- | --- | --- |
| O=C(O)CCc1ccc(OCC=C(c2ccc(Br)cc2)c2ccc(Br)cc2)cc1 | 212 | 520 | > 10000 | > 12 | 69 |  |  |  |  |
| O=C(O)CCc1cccc(OCC=C(c2ccc(Br)cc2)c2ccc(Br)cc2)c1 | 615 | 5900 |  | < 10 | 59 | 51 | 15.9 |  | Vd [8]: 5.3 L/kg; clearance [9]: 27 mL/min/kg |
| CCO[C@@H](Cc1ccc(OCC=C(c2ccc(Br)cc2)c2ccc(Br)cc2)cc1)C(=O)O |  | 540 | 390 | 93 |  |  |  | 590 | clearance [11]: 21.4 mL/min/kg; Cmax [12]: 554 ng/mL; Vd [13]: 2.3 L/kg; half-life [14]: 1.42 h; bioavailability [15]: 78% |
| Cc1cc(SCc2sc(-c3ccc(C(F)(F)F)cc3)nc2C)ccc1OCC(=O)O [GW501516] | 6 |  |  | 68 |  |  |  |  | Activity [16]: 269%; bioavailability [17]: 136%; Activity (Mus musculus [18]): 13%; Activity (Mus musculus [19]): 4%; Activity (Mus musculus [20]): 19%; Vd [21]: 1 L/kg; half-life [22]: 10.2 h; Activity (Mus musculus [23]): 4%; Activity (Mus musculus [24]): 41%; Activity (L6 [25]): 120%; clearance [26]: 7 mL/min/kg; Activity (Mus musculus [27]): 15%; Activity (Mus musculus [28]): 14%; Activity (Mus musculus [29]): 49%; Cmax [30]: 454 ng/mL |
| O=C(O)Cc1cccc(OCC=C(c2ccc(Br)cc2)c2ccc(Br)cc2)c1 | 224 | 830 | > 10000 | > 19 | 78 | 419 | 2.55 | > 10000 |  |
